Assay results from ChEMBL document CHEMBL1152541, “Staurosporine tethered peptide ligands that target cAMP-dependent protein kinase (PKA): optimization and selectivity profiling” (Bioorg Med Chem, 2009).
*1 amine or outer side, *2 acyl side, *3 side chain or, on linkers, in order; H or OH if unused. Where a SMILES comes first, the peptide text is derived from it. Bridges are numbered along the chain shown (N, C = ends). [ ]: non-standard residue; d: D form. The star is where a group is joined. Staurosporine = CO[C@@H]1[C@H](N(C)*)C[C@H]2O[C@]1(C)n1c3ccccc3c3c4c(c5c6ccccc6n2c5c31)C(=O)NC4; Suc = O=C(CCC(=O)[*:2])[*:1]; Dap = NC[C@H](N)C(=O)O; βAla = NCCC(=O)O

Experiments:
[1] = target: T1, Testis-specific serine/threonine-protein kinase 1 (Homo sapiens) (UniProt Q9BXA7); assay: Binding affinity to human TSSK1 at 500 nM by cell-based competition binding assay relative to control in presence of DTT
T1 sequence (whole entry): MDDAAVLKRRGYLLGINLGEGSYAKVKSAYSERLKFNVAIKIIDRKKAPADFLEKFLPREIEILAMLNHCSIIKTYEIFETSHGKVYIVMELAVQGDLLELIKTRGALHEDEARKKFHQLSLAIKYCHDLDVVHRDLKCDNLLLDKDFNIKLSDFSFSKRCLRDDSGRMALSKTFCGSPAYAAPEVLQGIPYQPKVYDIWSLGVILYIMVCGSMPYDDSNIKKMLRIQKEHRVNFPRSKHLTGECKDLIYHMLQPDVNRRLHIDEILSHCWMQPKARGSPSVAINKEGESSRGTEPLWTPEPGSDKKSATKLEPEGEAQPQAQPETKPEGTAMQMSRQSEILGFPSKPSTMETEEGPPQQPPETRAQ

[2] = target: Dual specificity tyrosine-phosphorylation-regulated kinase 1B (Homo sapiens) (UniProt Q9Y463); assay: Binding affinity to human DYRK1B at 500 nM by cell-based competition binding assay relative to control in presence of DTT
Dual specificity tyrosine-phosphorylation-regulated kinase 1B (Homo sapiens), sequence (Q9Y463 whole entry, looked up): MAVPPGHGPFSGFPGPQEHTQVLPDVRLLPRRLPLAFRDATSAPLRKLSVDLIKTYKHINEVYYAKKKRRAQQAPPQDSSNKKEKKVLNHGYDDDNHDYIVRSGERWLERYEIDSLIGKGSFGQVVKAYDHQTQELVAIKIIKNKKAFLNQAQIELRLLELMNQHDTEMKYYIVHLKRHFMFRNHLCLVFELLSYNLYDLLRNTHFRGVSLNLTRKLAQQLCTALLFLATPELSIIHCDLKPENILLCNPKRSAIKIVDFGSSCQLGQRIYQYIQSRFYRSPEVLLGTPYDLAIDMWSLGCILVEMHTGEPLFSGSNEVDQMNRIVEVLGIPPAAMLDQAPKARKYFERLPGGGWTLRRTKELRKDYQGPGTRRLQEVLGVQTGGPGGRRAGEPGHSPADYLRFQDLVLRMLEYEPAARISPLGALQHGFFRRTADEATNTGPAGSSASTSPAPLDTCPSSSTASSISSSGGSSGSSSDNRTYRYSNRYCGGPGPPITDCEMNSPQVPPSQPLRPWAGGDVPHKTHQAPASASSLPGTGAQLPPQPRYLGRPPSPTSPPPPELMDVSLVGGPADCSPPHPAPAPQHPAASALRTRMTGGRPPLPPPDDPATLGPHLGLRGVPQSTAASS
Outline: (§1)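 Commercial (Ambit) competitive kinase-binding panel of 90 kinases measured the binding profile. Run under reducing conditions of 7.5 mM DTT. Binding is expressed relative to control.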

[3] = target: Focal adhesion kinase 1 (Homo sapiens) (UniProt Q05397); assay: Binding affinity to human PTK2 at 500 nM by cell-based competition binding assay relative to control in presence of DTT
Focal adhesion kinase 1 (Homo sapiens), sequence (Q05397 2-1052 limits assumed): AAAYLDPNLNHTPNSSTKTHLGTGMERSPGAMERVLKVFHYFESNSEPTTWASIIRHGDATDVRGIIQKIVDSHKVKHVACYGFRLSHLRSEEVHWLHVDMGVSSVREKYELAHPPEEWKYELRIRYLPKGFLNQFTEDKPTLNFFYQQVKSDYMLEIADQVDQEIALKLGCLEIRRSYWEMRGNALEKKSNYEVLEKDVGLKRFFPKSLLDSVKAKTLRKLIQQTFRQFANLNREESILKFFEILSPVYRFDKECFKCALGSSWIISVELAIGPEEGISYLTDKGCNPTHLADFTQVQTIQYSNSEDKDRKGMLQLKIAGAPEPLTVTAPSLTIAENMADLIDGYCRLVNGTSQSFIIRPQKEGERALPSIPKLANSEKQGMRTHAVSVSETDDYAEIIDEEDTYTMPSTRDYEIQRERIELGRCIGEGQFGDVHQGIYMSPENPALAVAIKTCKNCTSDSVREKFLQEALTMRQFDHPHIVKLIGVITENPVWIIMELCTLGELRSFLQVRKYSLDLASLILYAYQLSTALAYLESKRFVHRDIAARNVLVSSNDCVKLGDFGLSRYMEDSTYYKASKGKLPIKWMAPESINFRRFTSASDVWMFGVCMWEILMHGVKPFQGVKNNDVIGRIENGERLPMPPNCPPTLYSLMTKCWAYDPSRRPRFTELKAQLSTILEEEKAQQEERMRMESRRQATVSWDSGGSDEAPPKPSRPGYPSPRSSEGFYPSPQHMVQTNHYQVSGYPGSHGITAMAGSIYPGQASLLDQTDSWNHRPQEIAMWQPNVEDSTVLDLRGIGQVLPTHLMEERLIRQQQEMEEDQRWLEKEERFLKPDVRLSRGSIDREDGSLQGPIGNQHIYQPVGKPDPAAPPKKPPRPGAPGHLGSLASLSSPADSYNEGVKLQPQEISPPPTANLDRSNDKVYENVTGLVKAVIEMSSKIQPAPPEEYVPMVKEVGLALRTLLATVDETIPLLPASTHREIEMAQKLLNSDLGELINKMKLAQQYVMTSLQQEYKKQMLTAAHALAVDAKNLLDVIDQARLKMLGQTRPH

[4] = target: ALK tyrosine kinase receptor (Homo sapiens) (UniProt Q9UM73); assay: Binding affinity to human ALK at 200 nM by cell-based competition binding assay relative to control in presence of DTT
ALK tyrosine kinase receptor (Homo sapiens), sequence (Q9UM73 19-1620 limits assumed): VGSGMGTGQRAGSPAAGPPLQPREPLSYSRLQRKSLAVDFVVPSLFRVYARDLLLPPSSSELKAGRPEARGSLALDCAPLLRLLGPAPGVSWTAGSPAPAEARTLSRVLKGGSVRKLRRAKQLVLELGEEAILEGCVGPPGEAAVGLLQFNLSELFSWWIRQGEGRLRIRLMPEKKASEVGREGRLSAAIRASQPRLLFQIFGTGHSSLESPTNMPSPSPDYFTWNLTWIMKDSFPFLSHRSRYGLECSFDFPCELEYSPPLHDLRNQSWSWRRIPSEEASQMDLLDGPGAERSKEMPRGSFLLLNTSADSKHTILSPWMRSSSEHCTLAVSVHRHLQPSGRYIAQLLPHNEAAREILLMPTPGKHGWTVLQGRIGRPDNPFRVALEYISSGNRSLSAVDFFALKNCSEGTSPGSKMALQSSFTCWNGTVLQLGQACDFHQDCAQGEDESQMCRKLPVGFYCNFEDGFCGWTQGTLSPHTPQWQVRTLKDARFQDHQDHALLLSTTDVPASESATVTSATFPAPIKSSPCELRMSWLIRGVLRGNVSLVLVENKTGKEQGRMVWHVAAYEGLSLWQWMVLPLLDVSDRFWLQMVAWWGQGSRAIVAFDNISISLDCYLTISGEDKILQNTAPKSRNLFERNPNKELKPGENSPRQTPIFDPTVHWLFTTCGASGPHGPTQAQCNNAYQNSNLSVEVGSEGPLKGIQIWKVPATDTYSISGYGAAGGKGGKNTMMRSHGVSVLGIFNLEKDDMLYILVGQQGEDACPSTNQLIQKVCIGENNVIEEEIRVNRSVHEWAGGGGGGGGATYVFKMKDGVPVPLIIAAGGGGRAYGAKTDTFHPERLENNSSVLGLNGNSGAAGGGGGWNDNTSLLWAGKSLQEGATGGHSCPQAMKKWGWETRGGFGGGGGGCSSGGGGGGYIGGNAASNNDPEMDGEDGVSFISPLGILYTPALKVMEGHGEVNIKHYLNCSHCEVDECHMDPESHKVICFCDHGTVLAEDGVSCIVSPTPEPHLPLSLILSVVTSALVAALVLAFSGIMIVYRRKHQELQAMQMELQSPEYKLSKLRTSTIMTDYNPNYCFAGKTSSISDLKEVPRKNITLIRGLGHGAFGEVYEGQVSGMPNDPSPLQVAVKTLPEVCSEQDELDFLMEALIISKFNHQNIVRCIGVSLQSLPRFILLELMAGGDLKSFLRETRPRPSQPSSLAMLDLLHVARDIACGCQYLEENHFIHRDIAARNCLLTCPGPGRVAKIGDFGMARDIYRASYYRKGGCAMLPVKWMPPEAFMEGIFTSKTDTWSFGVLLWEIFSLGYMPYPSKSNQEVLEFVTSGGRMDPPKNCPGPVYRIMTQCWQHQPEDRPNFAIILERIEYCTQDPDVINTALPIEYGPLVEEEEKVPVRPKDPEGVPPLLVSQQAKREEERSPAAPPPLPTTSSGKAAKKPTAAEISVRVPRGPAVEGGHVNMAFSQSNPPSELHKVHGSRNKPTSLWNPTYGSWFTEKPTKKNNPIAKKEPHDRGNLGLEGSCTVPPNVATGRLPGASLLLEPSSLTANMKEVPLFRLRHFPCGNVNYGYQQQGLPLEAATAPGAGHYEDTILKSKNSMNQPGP
Outline: (§2)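 Kinase binding profiling ran on a commercial (Ambit) competitive binding screen against a panel of 90 kinases. The screen used reducing conditions with 7.5 mM DTT. To withstand the DTT, the bivalent ligand was tested as its amide isostere, with the disulfide replaced. A staurosporine derivative carrying a 3 β-alanine linker was run as the reference compound.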

[5] = target: T2, Serine/threonine-protein kinase PLK4 (Homo sapiens) (UniProt O00444); assay: Binding affinity to human PLK4 at 200 nM by cell-based competition binding assay relative to control in presence of DTT
T2 sequence (whole entry): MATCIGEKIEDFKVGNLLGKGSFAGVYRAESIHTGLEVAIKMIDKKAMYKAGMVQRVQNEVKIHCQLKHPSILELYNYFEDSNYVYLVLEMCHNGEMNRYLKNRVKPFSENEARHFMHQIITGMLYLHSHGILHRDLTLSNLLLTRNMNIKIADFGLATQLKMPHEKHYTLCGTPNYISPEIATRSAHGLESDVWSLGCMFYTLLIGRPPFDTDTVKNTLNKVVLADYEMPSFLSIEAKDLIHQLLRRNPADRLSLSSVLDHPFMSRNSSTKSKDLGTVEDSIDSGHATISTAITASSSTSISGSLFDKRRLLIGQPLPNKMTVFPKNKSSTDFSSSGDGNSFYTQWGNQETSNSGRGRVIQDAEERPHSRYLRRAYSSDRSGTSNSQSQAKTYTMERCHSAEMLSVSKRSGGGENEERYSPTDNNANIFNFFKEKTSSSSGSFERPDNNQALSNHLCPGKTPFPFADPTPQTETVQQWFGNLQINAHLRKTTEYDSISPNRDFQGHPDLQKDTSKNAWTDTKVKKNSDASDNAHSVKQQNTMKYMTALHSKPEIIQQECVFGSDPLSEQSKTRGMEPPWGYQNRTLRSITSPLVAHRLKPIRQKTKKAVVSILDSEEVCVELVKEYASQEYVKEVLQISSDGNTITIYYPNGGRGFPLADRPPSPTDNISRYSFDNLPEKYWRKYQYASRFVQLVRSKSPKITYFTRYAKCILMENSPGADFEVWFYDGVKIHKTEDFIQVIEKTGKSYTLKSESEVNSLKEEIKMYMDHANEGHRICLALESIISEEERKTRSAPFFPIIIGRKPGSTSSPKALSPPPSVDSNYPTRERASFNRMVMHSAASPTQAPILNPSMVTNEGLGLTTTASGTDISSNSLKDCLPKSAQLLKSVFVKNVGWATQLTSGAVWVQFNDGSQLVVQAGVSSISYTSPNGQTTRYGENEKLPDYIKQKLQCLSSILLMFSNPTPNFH

[6] = system: Mast/stem cell growth factor receptor Kit (Homo sapiens), P10721 [D816V]; assay: Binding affinity to human KIT D816V mutant at 200 nM by cell-based competition binding assay relative to control in presence of DTT
Outline: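 Competition binding screen (Ambit) across a panel of 90 kinases, scoring test ligand displacement of each kinase's binding relative to control. The screen ran under reducing conditions with 7.5 mM DTT.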

[7] = target: Cyclin-dependent kinase 9 (Homo sapiens) (UniProt P50750); assay: Binding affinity to human CDK9 at 200 nM by cell-based competition binding assay relative to control in presence of DTT; outline: as §1
Cyclin-dependent kinase 9 (Homo sapiens), sequence (P50750 whole entry): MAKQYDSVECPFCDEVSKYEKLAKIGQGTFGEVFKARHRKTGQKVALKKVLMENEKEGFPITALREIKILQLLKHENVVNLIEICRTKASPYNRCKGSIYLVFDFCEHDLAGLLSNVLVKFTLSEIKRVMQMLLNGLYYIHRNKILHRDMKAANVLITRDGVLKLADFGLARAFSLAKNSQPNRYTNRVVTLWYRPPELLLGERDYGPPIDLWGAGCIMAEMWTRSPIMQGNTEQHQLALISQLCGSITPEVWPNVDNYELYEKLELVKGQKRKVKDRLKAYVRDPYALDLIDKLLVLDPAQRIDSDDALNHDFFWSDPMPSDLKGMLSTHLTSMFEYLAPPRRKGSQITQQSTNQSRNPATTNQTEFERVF

[8] = target: Platelet-derived growth factor receptor beta (Homo sapiens) (UniProt P09619); assay: Binding affinity to human PDGFRbeta at 50 nM by cell-based competition binding assay relative to control in presence of DTT
[9] = target: T3, TGF-beta receptor type-1 (Homo sapiens) (UniProt P36897); assay: Binding affinity to human TGFBR1 at 50 nM by cell-based competition binding assay relative to control in presence of DTT
T3 sequence (whole entry): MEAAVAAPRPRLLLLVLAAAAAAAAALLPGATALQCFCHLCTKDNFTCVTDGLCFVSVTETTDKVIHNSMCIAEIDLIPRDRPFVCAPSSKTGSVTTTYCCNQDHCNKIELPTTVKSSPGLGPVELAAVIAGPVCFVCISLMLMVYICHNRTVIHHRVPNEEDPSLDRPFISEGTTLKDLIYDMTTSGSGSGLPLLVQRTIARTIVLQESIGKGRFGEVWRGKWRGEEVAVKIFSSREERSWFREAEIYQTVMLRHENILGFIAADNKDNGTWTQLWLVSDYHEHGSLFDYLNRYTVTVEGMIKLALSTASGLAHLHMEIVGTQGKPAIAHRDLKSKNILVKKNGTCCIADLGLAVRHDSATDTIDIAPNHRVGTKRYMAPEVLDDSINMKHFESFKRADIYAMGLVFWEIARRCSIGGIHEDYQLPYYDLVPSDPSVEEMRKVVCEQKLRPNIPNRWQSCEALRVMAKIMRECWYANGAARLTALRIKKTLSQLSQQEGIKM

[10] = target: Serine/threonine-protein kinase pim-3 (Homo sapiens) (UniProt Q86V86); assay: Binding affinity to human PIM3 at 50 nM by cell-based competition binding assay relative to control in presence of DTT
[11] = target: Serine/threonine-protein kinase PAK 1 (Homo sapiens) (UniProt Q13153); assay: Binding affinity to human PAK1 at 50 nM by cell-based competition binding assay relative to control in presence of DTT
Serine/threonine-protein kinase PAK 1 (Homo sapiens), sequence (Q13153 whole entry): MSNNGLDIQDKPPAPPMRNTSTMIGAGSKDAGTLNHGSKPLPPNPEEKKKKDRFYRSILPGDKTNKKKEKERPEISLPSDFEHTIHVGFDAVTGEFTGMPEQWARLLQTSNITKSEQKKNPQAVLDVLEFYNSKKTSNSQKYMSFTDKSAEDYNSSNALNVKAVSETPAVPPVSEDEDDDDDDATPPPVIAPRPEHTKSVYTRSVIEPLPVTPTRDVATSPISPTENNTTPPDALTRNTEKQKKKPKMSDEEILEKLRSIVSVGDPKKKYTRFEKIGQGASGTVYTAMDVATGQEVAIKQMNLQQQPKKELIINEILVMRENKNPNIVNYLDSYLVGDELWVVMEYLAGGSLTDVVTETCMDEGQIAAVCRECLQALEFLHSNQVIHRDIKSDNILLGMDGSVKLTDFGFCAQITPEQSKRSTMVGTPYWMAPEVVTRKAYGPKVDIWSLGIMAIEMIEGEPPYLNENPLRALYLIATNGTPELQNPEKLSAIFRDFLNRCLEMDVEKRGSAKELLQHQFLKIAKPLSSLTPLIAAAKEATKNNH

[12] = target: ALK tyrosine kinase receptor (Homo sapiens) (UniProt Q9UM73); assay: Binding affinity to human ALK at 50 nM by cell-based competition binding assay relative to control in presence of DTT; outline: as §2

## CO[C@@H]1[C@H](N(C)C(=O)CCC(=O)NCCC(=O)NCCC(=O)NCCC(N)=O)C[C@H]2O[C@]1(C)n1c3ccccc3c3c4c(c5c6ccccc6n2c5c31)C(=O)NC4
[1]
  Activity: 2.6%
[2]
  Activity: 5.6%
[3]
  Activity: 65%

## CO[C@@H]1[C@H](N(C)C(=O)CCC(=O)NCCC(=O)NCCC(=O)NCCC(=O)NCCC(=O)NCCC(=O)NCCC(=O)NCCC(=O)N[C@H]2CSSC[C@@H](C(=O)NCC(N)=O)NC(=O)CNC(=O)[C@H](Cc3ccccc3)NC(=O)[C@H](C(C)C)NC(=O)[C@H](CCCNC(=N)N)NC(=O)[C@H](Cc3ccccc3)NC(=O)[C@H](C(C)C)NC2=O)C[C@H]2O[C@]1(C)n1c3ccccc3c3c4c(c5c6ccccc6n2c5c31)C(=O)NC4 ({Staurosporine-Suc-βAla-βAla-βAla-βAla-βAla-βAla-βAla}-CVFRVFGCG-NH2; disulfide 1-8)
[4]
  Activity: 60%
[5]
  Activity: 4.9%
[6]
  Activity: 0.65%
[7]
  Activity: 100%

## CO[C@@H]1[C@H](N(C)C(=O)CCC(=O)NCCC(=O)NCCC(=O)NCCC(=O)NCCC(=O)NCCC(=O)NCCC(=O)NCCC(=O)N[C@H]2CNC(=O)C[C@@H](C(N)=O)NC(=O)CNC(=O)[C@H](Cc3ccccc3)NC(=O)[C@H](C(C)C)NC(=O)[C@H](CCCNC(=N)N)NC(=O)[C@H](Cc3ccccc3)NC(=O)[C@H](C(C)C)NC2=O)C[C@H]2O[C@]1(C)n1c3ccccc3c3c4c(c5c6ccccc6n2c5c31)C(=O)NC4 ({Staurosporine-Suc-βAla-βAla-βAla-βAla-βAla-βAla-βAla}-[Dap]VFRVFGD-NH2; lactam 1-8)
[8]
  Activity: 23%
[9]
  Activity: 100%
[10]
  Activity: 66%
[11]
  Activity: 66%
[12]
  Activity: 92%
